Calls of active or inactive are those of the source. No cut-off for these calls is given here.
Experiments:
A10 [1] = experiment: Antimicrofilament activity in rat A10 cells assessed as loss of microfilament at 2.5 ug/ml by rhodamine-phalloidin staining; type: functional, cell-based
How it was run: (§1)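 A-10 rat aortic smooth muscle cells treated with compound, then fixed; microfilament network scored as loss, additional loss, total loss, or cell loss, at the concentration given in each line.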

MC-38 = experiment: Cytotoxicity against mouse C38 cells assessed as zone units at 15 ug/disk by disk diffusion soft agar assay; type: functional
How it was run: (§2)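 Disk diffusion soft agar colony formation assay at 15 μg/disk; cytotoxicity read as zone units. Cells: L1210 murine leukemia, C38 murine colon, CFU-GM normal bone marrow. Samples called solid tumor selective when the solid tumor zone exceeds the normal-cell or leukemia zone by more than 250 units.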

L1210 = experiment: Cytotoxicity against mouse L1210 cells assessed as zone units at 15 ug/disk by disk diffusion soft agar assay; type: functional; how it was run: as §2
[2] = Cytotoxicity against mouse CFU-GM cells assessed as zone units at 15 ug/disk by disk diffusion soft agar assay; type: cell-based; how it was run: as §2
A10 [3] = experiment: Antimicrofilament activity in rat A10 cells assessed as loss of microfilament at 1 ug/ml by rhodamine-phalloidin staining; type: functional, cell-based; how it was run: as §1
A10 [4] = experiment: Antimicrofilament activity in rat A10 cells assessed as total loss of microfilament at 5 ug/ml by rhodamine-phalloidin staining; type: functional, cell-based; how it was run: as §1
A10 [5] = experiment: Antimicrofilament activity in rat A10 cells assessed as cell loss at 15 ug/ml by rhodamine-phalloidin staining; type: functional, cell-based; how it was run: as §1
A10 [6] = experiment: Antimicrofilament activity in rat A10 cells assessed as total loss of microfilament at 25 ug/ml by rhodamine-phalloidin staining; type: functional, cell-based; how it was run: as §1
A10 [7] = experiment: Antimicrofilament activity in rat A10 cells assessed as cell loss at 10 ug/ml by rhodamine-phalloidin staining; type: functional, cell-based; how it was run: as §1
A10 [8] = experiment: Antimicrofilament activity in rat A10 cells assessed as cell loss at 25 ug/ml by rhodamine-phalloidin staining; type: functional, cell-based; how it was run: as §1
A10 [9] = experiment: Antimicrofilament activity in rat A10 cells assessed as loss of microfilament at 15 ug/ml by rhodamine-phalloidin staining; type: functional, cell-based; how it was run: as §1
A10 [10] = experiment: Antimicrofilament activity in rat A10 cells assessed as loss of microfilament at 10 ug/ml by rhodamine-phalloidin staining; type: functional, cell-based; how it was run: as §1

SMILES | Activity (A10 [1]) | Activity (MC-38) | Activity (L1210) | Activity [2] | Activity (A10 [3]) | Activity (A10 [4]) | Activity (A10 [5]) | Activity (A10 [6]) | Activity (A10 [7]) | Activity (A10 [8]) | Activity (A10 [9]) | Activity (A10 [10])
CC[C@@H]1C(C)=C[C@@H]2/C=C/C[C@H](C)/C=C(\C)[C@@H](O)[C@@H](O)/C=C/C(=O)[C@]23C(=O)N[C@@H]([C@H](C)c2c[nH]c4ccccc24)[C@H]13 | Active | 400 Zone units | 500 Zone units | 500 Zone units | Active | Active | – | – | – | – | – | –
CC[C@@H]1C(C)=C[C@@H]2/C=C/C[C@H](C)/C=C(\C)CC/C=C/C(=O)[C@]23C(=O)N[C@@H]([C@H](C)c2c[nH]c4ccccc24)[C@H]13 | – | 150 Zone units | – | – | – | – | Active | Active | Active | Active | Active | Active
CC[C@@H]1C(C)=C[C@@H]2/C=C/C[C@H](C)/C=C(\C)[C@@H](O)C(=O)/C=C/C(=O)[C@]23C(=O)N[C@@H]([C@H](C)c2c[nH]c4ccccc24)[C@H]13 | – | 350 Zone units | 250 Zone units | 250 Zone units | – | – | – | – | – | – | – | –
